APP 5'UTR act: activates APP 5'UTR luciferase reporter; SH-SY5Y APP 5'UTR luciferase reporter, luminescence; zero percent = DMSO vehicle wells; activation, % at 2 µM; actives 1% (n = 190,000);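 active means activation above a set limit, based on mean plus 3 SD of controls, cut at about 140% in these data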
Wee1 stabilizer: human Wee1 degradation inhibition, primary screen. HeLa Luc-Wee1K328M stability, luciferase luminescence; 100% = proteasome inhibitor MG132 effect. reporter increase, % at 5 µM. actives 1.2% (n = 220,000);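 active means activation above the mean of all tested compounds plus 3 SD, set per screening run, cut at about 8.8% in these data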;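 further: cells exposed to compound for 20 h before luminescence read; 0% = DMSO alone and 100% = MG132 at 30 µM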
NF-kB expr up: NF-kB expression increase, human neuronal cells; AID 1239; fold change at 12.5 µM; NF-kB reporter expression; active compounds read high; actives 1.6% (n = 190,000); in the data active means fold change above about 3.3
STAT1 act: activators of IFN-gamma induced STAT1 signaling. NIH 3T3 STAT1-luciferase reporter, luminescence; 100% = IFN-gamma alone, no compound. activation (% of control), % at 5.5 µM. actives 2.6% (n = 200,000);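 active means activation above the screen-wide mean activation plus 3 SD, cut at about 130% in these data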;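 further: raw ratio to IFN-gamma control signal so 100% means no change and 0% no light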
MDM2 E3 inh: blocks human Mdm2 ubiquitin ligase activity; Q00987; signal enhancement, % at 5 µM; cell-based MDM2 ubiquitination luciferase reporter, 2 h; 0 = plate control, 100 = twice control, blank-subtracted; actives 0.11% (n = 210,000);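 active means signal enhancement of 30% or more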;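 further: luminescence tracks abundance of the self-degrading MDM2-luciferase fusion protein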
Target sequence (Q00987 whole entry, looked up, the tested form may be a part): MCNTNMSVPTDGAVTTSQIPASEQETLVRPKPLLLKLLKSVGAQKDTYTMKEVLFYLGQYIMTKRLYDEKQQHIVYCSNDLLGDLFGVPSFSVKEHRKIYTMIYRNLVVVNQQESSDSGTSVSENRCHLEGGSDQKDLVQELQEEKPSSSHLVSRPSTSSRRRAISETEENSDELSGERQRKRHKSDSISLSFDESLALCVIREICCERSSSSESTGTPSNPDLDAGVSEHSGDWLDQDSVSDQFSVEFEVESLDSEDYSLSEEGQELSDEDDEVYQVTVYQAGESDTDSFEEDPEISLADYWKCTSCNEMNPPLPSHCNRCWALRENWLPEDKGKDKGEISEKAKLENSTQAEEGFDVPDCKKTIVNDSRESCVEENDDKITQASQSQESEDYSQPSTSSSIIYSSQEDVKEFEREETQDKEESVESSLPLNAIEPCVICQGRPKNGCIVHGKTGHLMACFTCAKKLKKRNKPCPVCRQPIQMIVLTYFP
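System: stable MDM2–luciferase fusion reporter cells / Input: 2000 cells seeded into each well / Schedule: 4 h settle plus 2 h compound, 37 °C / Compound: single-point 5 µM / Buffer or medium: cells held in DMEM / Benchmarks: control and blank well means / Evaluation: percent signal gain over controls, blank-subtracted / Measured by: luciferase luminescence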
p97 inhibitor: inhibitors of human p97 ATPase; P55072; recombinant p97 ATPase, Kinase-Glo ATP luminescence, 3 h; inhibition, % at 8 µM; actives 0.42% (n = 220,000); in the data active means inhibition above about 15%;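 further: 0% = DMSO vehicle and 100% = wells lacking enzyme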
STAT1 activ conf: STAT1 activation, confirmation assay; shares compounds with STAT1 act; NIH 3T3 STAT1-luciferase reporter, IFN-gamma potentiation, luminescence; 100% = IFN-gamma EC80 alone, no compound; activation (% of control), % at 5.7 µM; actives 97% (n = 1,200); AID 1262;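 active means activation above a set limit carried over from the earlier primary STAT1 screen, cut at about 140% in these data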;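 further: simple ratio to median IFN-gamma plus DMSO wells so 0% means no light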
NFkB act: counter-screen for STAT1 activators: NF-kappaB activation | shares compounds with STAT1 act | HEK293T NF-kB luciferase reporter, TNF-alpha stimulated, luminescence; 100% = TNF-alpha with vehicle only | activation (% of control), % at 5.7 µM | actives 43% (n = 1,200);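 active means activation above the mean of solvent-only control wells plus 3 SD, set per campaign, cut at about 130% in these data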;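 further: TNF-alpha given at a submaximal dose yielding about 80% of full reporter signal; values are well signal over median control so 100% means no change and 0% no light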
STAT3 act STAT1c: human STAT3 activation in STAT1 activator counter-screen | activation (% of control), % at 5.7 µM | actives 46% (n = 1,200) | U3A cells STAT3-luciferase reporter, IL-6, luminescence; cells lack STAT1; 100 = IL-6 alone, no compound effect | shares compounds with STAT1 act;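 active means activation above the solvent-only control well mean plus 3 SD, set per plate batch, cut at about 110% in these data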;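 further: 0% = no luminescence and 100% = median IL-6 plus DMSO wells; higher means more STAT3 reporter activation so hits are non-selective activators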
* marks the source's active call; other numbers are inactive results; nt = no result given. Compounds with a hit are over-represented: about 4.6% of the library has one in this group of screens.

SMILES | APP 5'UTR act | Wee1 stabilizer | NF-kB expr up | STAT1 act | MDM2 E3 inh | p97 inhibitor | STAT1 activ conf | NFkB act | STAT3 act STAT1c
CCCn1c(NC(=O)c2ccccc2)nc2ccccc21 | -5.4 | 2.9 | 0.99 | 102.5 | -4.0 | -2.4 | nt | nt | nt
CCC1(c2ccc(F)cc2)NC(=O)N(CC(=O)Nc2ccc(-c3nc4ccc(C)cc4s3)cc2)C1=O (centres undefined) | 214.0* | 7.6 | 1.06 | 169.4* | -13.7 | 3.9 | 201.4* | 133.0 | 112.5*
Cc1cc(C(=O)Nc2sc3c(c2C#N)CCCCC3)cs1 | 158.8* | -1.3 | 4.24* | 176.5* | -29.2 | -2.4 | 254.5* | 145.6* | 111.1*
Cn1c(N)c(C(=O)Nc2ccc3ccccc3c2)sc1=S | 143.4* | -2.9 | 1.49 | 172.3* | -23.1 | 7.0 | 203.5* | 132.2 | 107.0
O=[N+]([O-])c1cccc(-c2nc3ccccc3s/c2=N/O)c1 | nt | 2.8 | nt | nt | -4.3 | -8.8 | nt | nt | nt
COc1ccccc1-c1nnc(SCC(=O)NC2CCS(=O)(=O)C2)n1CCc1ccccc1 (centres undefined) | nt | -3.0 | 1.13 | 94.8 | -6.8 | 7.8 | nt | nt | nt
Cc1nnc(SCc2ccccc2)[nH]c1=O | -3.5 | -2.5 | 1.15 | 98.9 | -0.9 | 4.4 | nt | nt | nt
Cc1sc(NC(=O)c2ccccc2)c(C#N)c1-c1ccccc1 | 137.9* | 7.6 | 4.91* | 166.0* | -6.0 | -3.8 | 200.3* | 140.9* | 108.5
O=C(CN1C(=O)NC2(CCCc3ccccc32)C1=O)Nc1cccc(S(=O)(=O)N2CCCCC2)c1 (centres undefined) | 1.3 | -3.6 | 0.7 | 88.7 | 8.2 | 5.3 | nt | nt | nt
C#CCN1C(=O)S/C(=C/c2cc(C)n(CC)c2C)C1=O | 117.5 | 3.5 | 1.86 | 199.4* | -14.8 | 1.7 | 239.2* | 133.6* | 101.9
CCn1c(C)nc2cc(C(=O)OC(C(F)(F)C(F)F)C(F)(F)C(F)F)ccc21 | -1.7 | -1.5 | 0.9 | 182.5* | -11.2 | 0.6 | 181.8* | 120.1 | 114.7*
CC(=O)NC(=S)Nc1sc2c(c1C#N)CCCCC2 | 61.8 | 4.5 | 1.71 | 166.6* | -38.9 | 4.3 | 186.4* | 104.7 | 90.3
COC(=O)c1[nH]c2c(c1C)C(=O)CCC2 | 3.5 | -0.9 | 1.08 | 92.2 | -4.7 | 8.9 | nt | nt | nt
S=C(c1ccc(-c2ccc(Br)cc2)o1)N1CCCCC1 | 158.7* | 2.8 | 5.64* | 169.5* | -30.3 | 2.8 | 210.5* | 145.2* | 113.7*
Cc1ccc(N2C(=O)N(CC(=O)Nc3ccc(C)c(C)c3[N+](=O)[O-])C(=O)C2C)cc1 (centres undefined) | -16.5 | 4.6 | 0.91 | 96.6 | -11.9 | 0.8 | nt | nt | nt
Fc1cccc(CSc2ccc3nnc(-c4cccnc4)n3n2)c1 | -0.6 | -1.8 | 0.86 | 99.2 | -26.4 | 1.1 | nt | nt | nt
C/C(=N\N=C(N)N)c1ccc(Cl)c(Cl)c1 | 16.6 | -0.3 | 0.81 | 97.9 | -23.1 | 1.1 | nt | nt | nt
C=CCn1c(C)cc(C(=O)Cn2ncc(Cl)c(Cl)c2=O)c1C | -86.7 | 0.9 | 0.65 | 83.8 | 2.9 | 6.3 | nt | nt | nt
COCCCN=Cc1c(C)[nH]n(-c2ccc(Br)c(C)c2)c1=O | 147.0* | 1.4 | 2.69 | 165.1* | -32.0 | -11.7 | 249.5* | 121.5 | 80.3
Cc1ncsc1C(=O)Nc1nc2c(s1)CC(C)CC2 (centres undefined) | 120.9 | 9.6* | 4.64* | 151.9* | -8.3 | -6.6 | 178.5* | 122.6 | 99.5
COc1ccc2cc(CCNC(=O)c3cccs3)c(=O)[nH]c2c1 | 103.8 | 9.5* | 6.07* | 159.1* | nt | 4.2 | 192.7* | 140.3* | 109.9
COc1cc(Cl)c(C)cc1NC(=S)NN | -14.1 | 0.6 | 1.04 | 95.1 | -8.8 | -1.6 | nt | nt | nt
Clc1ccc2nc(N3CCCCC3)sc2c1 | 173.0* | 10.7* | 4.87* | 166.0* | -19.3 | -1.2 | 207.5* | 137.9* | 104.4

Bioassay records deposited in PubChem by several laboratories.
